We go through one compound from ChEMBL document CHEMBL4680238, “Novel octapeptide-DTX prodrugs targeting MMP-7 as effective agents for the treatment of colorectal cancer with lower systemic toxicity” (Eur J Med Chem, 2020).

A short description of data set [1]: Drug uptake in BALB/c nude mouse xenografted with human HCT-116 cells assessed as drug level in kidney at 5 mg/kg, iv measured up to 24 hrs by LC-MS/MS analysis. The note with it: in vivo. The format is ADME, organism-based. The essentials:
(§1)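 Male BALB/c nude mice bearing s.c. HCT116 tumours (200-300 mm3), 20 per group. Single tail-vein dose of 5 mg/kg. Five mice per group killed at 0.5, 4, 8 and 24 h and heart-perfused with PBS. Tissues homogenized in saline (4 µL/mg) and precipitated with methanol containing paclitaxel internal standard. Prodrug, released DTX and free DTX measured by LC-MS/MS.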
On the technique in general: In xenograft studies the graft and the host belong to different species.

Data set [2] is described as follows: MRT (0 to infinity) in Sprague-Dawley rat at 5 mg/kg, iv measured up to 72 hrs by LC-MS/MS analysis. The format is ADME, organism-based. The settings on record: in vivo. The essentials: (§2)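 Male SD rats (180-200 g), fasted 12 h with free water, n = 3 per group. Single tail-vein dose of 5 mg/kg in 0.5% DMSO/5% castor oil/5% ethanol/89.5% saline. Retro-orbital blood drawn 0.083-72 h with heparin. Plasma protein-precipitated with methanol containing paclitaxel internal standard, then analysed by LC-MS/MS. Parameters from non-compartmental analysis, mean ± SD. For the DTX group, parameters were calculated after converting dose to the molar equivalent of the prodrug.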

The subject of another data set is SW-620. Description: Cytotoxicity against human SW-620 cells assessed as reduction in cell viability after 72 hrs by MTT assay. The settings on record: SW-620, 72 h. The format is functional, cell-based. The essentials: (§3)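 Cells seeded at 5000/well and precultured 1 day. HCT116 grown in McCoy's 5A + 10% FBS; SW620 and HEK293 in DMEM + 10% FBS; CCD18Co in DMEM + 15% FBS. Compounds from 0.1 M DMSO stocks were tested at 10^-10 to 10^-4 mol/L in sixplicate: HCT116 and HEK293 for 48 h, SW620 and CCD18Co for 72 h, at 37 °C, 5% CO2. MTT (5 mg/mL) added for 4 h, then A570 read; IC50 estimated.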
Background: Tetrazolium assays rely on reduction of a dye to a coloured formazan, in cell work by metabolically active cells.

Data set [3] is described as follows: Apparent volume of distribution in Sprague-Dawley rat at 5 mg/kg, iv measured up to 72 hrs by LC-MS/MS analysis. The format is ADME, organism-based. The settings on record: in vivo, read-out: Vz. The essentials:
as §2

Data set [4] deals with HCT-116. Description: Cytotoxicity against human HCT-116 cells assessed as reduction in cell viability after 48 hrs by MTT assay. The note with it: HCT-116, 48 h. It counts as functional, cell-based. The essentials: as §3
Data set [5] in a line: Drug uptake in BALB/c nude mouse xenografted with human HCT-116 cells assessed as drug level in lung at 5 mg/kg, iv measured up to 24 hrs by LC-MS/MS analysis. The format is ADME, organism-based. The settings on record: in vivo. The essentials: as §1
A short description of data set [6]: Toxicity in BALB/c nude mouse xenografted with human HCT-116 cells assessed as reduction in body weight at 5 mg/kg, ip administered once for every 7 days for 14 days relative to control. It counts as organism-based. Also on record: scale not given: the % may be the effect or the level left. The settings on record: in vivo, 336 h, time 14 day. The essentials:
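HCT116 s.c. xenografts in male BALB/c nude mice, n = 6 per group. Dosing was ip once every 7 days for 2 weeks in DMSO/castor oil/ethanol/saline; vehicle controls got solvent. Body weight recorded every other day or every three days. Weight loss taken at day 14. Mean ± SD.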

The nature of data set [7]: Drug uptake in BALB/c nude mouse xenografted with human HCT-116 cells assessed as drug level in tumour at 5 mg/kg, iv measured up to 24 hrs by LC-MS/MS analysis. The format is ADME, organism-based, Neoplasm. The note with it: in vivo. The essentials:
as §1

Data set [8] is described as follows: Toxicity in BALB/c nude mouse xenografted with human HCT-116 cells assessed as concentrated nucleus in liver at 5 mg/kg, ip administered once for every 7 days for 14 days by H and E staining based assay. The format is organism-based. The note with it: in vivo, 336 h, time 14 day. The essentials:
(§4)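 At the end of the 14-day ip xenograft study (HCT116, BALB/c nude), heart and liver were collected from vehicle and molar-equivalent dose groups. Tissues fixed in 10% formalin in PBS and stained with H&E. Liver examined at 400×, heart at 100×.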

Data set [9] in a line: AUC (0 to infinity) in Sprague-Dawley rat at 5 mg/kg, iv measured up to 72 hrs by LC-MS/MS analysis. The format is ADME, organism-based. The arrangement: route intravenous, dose 5 mg/kg, time <=72. The note with it: in vivo, 72 h. The essentials:
as §2

A short description of data set [10]: Toxicity in BALB/c nude mouse xenografted with human HCT-116 cells assessed as disordered myocardial fiber in heart at 5 mg/kg, ip administered once for every 7 days for 14 days by H and E staining based assay. The note with it: in vivo, 336 h, time 14 day. It counts as organism-based. The essentials: as §4
The subject of data set [11] is HCT-116. Description: Antitumour activity against human HCT-116 cells xenografted in BALB/c nude mouse assessed as tumour growth inhibition at 5 mg/kg, ip administered once for every 7 days for 14 days relative to control. It counts as functional. The note with it: HCT-116, ip, 336 h, time 14 day, read-out: TGI. The essentials: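 Male BALB/c nude mice received s.c. HCT116 cells (2 × 10^6 in 0.2 mL PBS). Once tumours reached 100-200 mm3, mice were randomized into groups of six. Dosing was ip, 0.1 mL/10 g, once every 7 days, in DMSO 0.5%/castor oil 5%/ethanol 5%/saline 89.5%; vehicle controls got solvent. Caliper volume V = L×W²×0.52 read every 2-3 days. Tumours excised and weighed on day 14.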

Data set [12] in a line: Drug uptake in BALB/c nude mouse xenografted with human HCT-116 cells assessed as drug level in heart at 5 mg/kg, iv measured up to 24 hrs by LC-MS/MS analysis. The format is ADME, organism-based. The settings on record: in vivo. The essentials:
as §1

Data set [13] is described as follows: Drug uptake in BALB/c nude mouse xenografted with human HCT-116 cells assessed as drug level in liver at 5 mg/kg, iv measured up to 24 hrs by LC-MS/MS analysis. It counts as ADME, organism-based. The settings on record: in vivo. The essentials: as §1
The nature of data set [14]: Toxicity in ip dosed Kunming mouse measured for 14 days. It counts as organism-based. The note with it: in vivo, time 14 day. The essentials: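 Healthy Kunming mice of both sexes, 20 ± 2 g, randomised into 5 groups of 10 matched for weight and size. Compound given once intraperitoneally at 400, 300, 250 or 150 mg/kg in formulation solvent (0.5% DMSO, 5% castor oil, 5% ethanol, 89.5% saline), 0.1 mL per 10 g; vehicle controls received solvent. Deaths recorded daily for 14 days; LD50 by Bliss method.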

The subject of a further data set is HEK293. The data set can be described thus: Cytotoxicity against HEK293 cells assessed as reduction in cell viability after 48 hrs by MTT assay. It counts as cell-based. The settings on record: Homo sapiens, HEK293, 48 h. The essentials: as §3
Data set [15] in a line: Drug uptake in BALB/c nude mouse xenografted with human HCT-116 cells assessed as drug level in spleen at 5 mg/kg, iv measured up to 24 hrs by LC-MS/MS analysis. The note with it: in vivo. It counts as ADME, organism-based. The essentials:
as §1

Data set [16] is described as follows: Apparent clearance in Sprague-Dawley rat at 5 mg/kg, iv measured up to 72 hrs by LC-MS/MS analysis. It counts as ADME, organism-based. The settings on record: in vivo, 5 mg/kg, 72 h. The essentials:
as §2

The subject of the next data set is CCD-18Co. The data set can be described thus: Cytotoxicity against human CCD-18Co cells assessed as reduction in cell viability after 72 hrs by MTT assay. It counts as cell-based. The essentials:
as §3

Data set [17] in a line: Toxicity in BALB/c nude mouse xenografted with human HCT-116 cells assessed as inflammatory cell invasion in heart at 5 mg/kg, ip administered once for every 7 days for 14 days by H and E staining based assay. The note with it: in vivo, 336 h, time 14 day. The format is organism-based. The essentials:
as §4

Data set [18] is described as follows: Half life in Sprague-Dawley rat at 5 mg/kg, iv measured up to 72 hrs by LC-MS/MS analysis. The format is ADME, organism-based. The note with it: in vivo. The essentials:
as §2

Data set [19] is described as follows: AUC (0 to t) in Sprague-Dawley rat at 5 mg/kg, iv measured up to 72 hrs by LC-MS/MS analysis. The format is ADME, organism-based. The arrangement: route intravenous, dose 5 mg/kg, time <=72. The note with it: in vivo. The essentials:
as §2

pIC50: −log10 of the molar value.

For orientation: MRT inf means the average time that molecules of a dose stay in the body. Usually pIC50 stands for −log10 of the IC50, conventionally taken in molar units. What is called AUC is concentration integrated over time. What is called LD50 is the dose at which mortality reaches 50%. In general, half-life refers to the time in which the quantity being followed falls by half. What is called AUC(0-t) is exposure summed from dosing to a finite time, without extrapolation to infinity. Take `CC(=O)O[C@@]12CO[C@@H]1C[C@H](O)[C@@]1(C)C(=O)[C@H](O)C3=C(C)[C@@H](OC(=O)[C@H](O)[C@@H](NC(=O)OC(C)(C)C)c4ccccc4)C[C@@](O)([C@@H](OC(=O)c4ccccc4)[C@H]21)C3(C)C` [DOCETAXEL ANHYDROUS]: the Drug uptake entry in [1], in data set [5], in data set [7], in data set [12], in [13] and in data set [15] was “Active” throughout. Besides, the MRT inf in [2] turned out to be 3.76 h. In addition, the pIC50 in the data set with SW-620 was 7.70; in the data set with HCT-116 [4], 8.46; in the data set with HEK293, 4.71; in the data set on CCD-18Co, 3.93. For the same compound, the Vd in [3] worked out at 22.6 L/kg. Moreover, the Activity is reported as 13% in data set [6], “Toxic” in data set [8], “Toxic” in [10] and “Toxic” in data set [17]. For the same compound, the AUC in data set [9] was determined as 867 ng·h/mL. Also, the inhibition in vivo at 5 mg/kg in the data set with HCT-116 [11] was found to be 42.7%. This compound also displayed an LD50 at 336 h in data set [14] of 74.1 mg/kg. Further, the “CL(app)” value in [16] is 46 mL/min/kg. The compound also showed a half-life in data set [18] of 5.75 h. In data set [19], the AUC(0-t) at 72 h was 930 ng·h/mL.
